Test results as given in ChEMBL document CHEMBL4325893, “Synthesis and antibacterial profiles of targeted triclosan derivatives” (2019).
Values after ≈ are worked out from the molar mass of the structure shown.

Columns and labels:
[1] = Antibacterial activity against Salmonella enterica subspecies enterica serotype Nottingham NCTC 7832 after 18 hrs; assay type: functional, Salmonella enterica subsp. enterica serovar Nottingham; details: NCTC 7832, 18 h
Method in brief: (§1)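 Broth microdilution in Nutrient Broth No. 2; stocks in ethanol diluted to 0.01–128 µg/ml (triclosan) or 0.25–256 µg/ml (glycosides). Overnight 37 °C NB2 cultures diluted 1 in 10^4 in saline and added to the dilutions. Incubation at 37 °C with agitation, OD read every 15 min; MIC is the lowest concentration preventing any OD rise after 18 h.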

[2] = tested on: Staphylococcus aureus; test: Antibacterial activity against Staphylococcus aureus NCTC 13758 after 18 hrs; assay type: functional; details: NCTC 13758, 18 h; method in brief: as §1
[3] = tested on: Enterococcus faecalis; test: Antibacterial activity against Enterococcus faecalis ATCC 33186 after 18 hrs; assay type: functional; details: ATCC 33186, 18 h; method in brief: as §1
[4] = tested on: Streptococcus viridans; test: Antibacterial activity against Streptococcus viridans OCC 234 after 18 hrs; assay type: functional; details: OCC 234, 18 h
Method in brief: (§2)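 Broth microdilution in Nutrient Broth No. 2. Ethanol stocks were diluted in broth to 0.01–128 µg/ml for triclosan and 0.25–256 µg/ml for glycosides. Overnight 37°C NB2 cultures were diluted 1 in 10^4 in saline and added to the wells. Plates were incubated at 37°C with OD read every 15 min after agitation. MIC was the lowest concentration giving no OD increase at 18 h.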

[5] = tested on: Serratia marcescens; test: Antibacterial activity against Serratia marcescens OCC 217 after 18 hrs; assay type: functional; details: OCC 217, 18 h; method in brief: as §1
[6] = tested on: Bacillus subtilis; test: Antibacterial activity against Bacillus subtilis NCTC 10073 after 18 hrs; assay type: functional; details: NCTC 10073, 18 h; method in brief: as §1
[7] = tested on: Citrobacter freundii; test: Antibacterial activity against Citrobacter freundii OCC 851 after 18 hrs; assay type: functional; details: OCC 851, 18 h; method in brief: as §1
[8] = tested on: Klebsiella pneumoniae; test: Antibacterial activity against Klebsiella pneumoniae ATCC 10031 after 18 hrs; assay type: functional; details: ATCC 10031, 18 h; method in brief: as §1
[9] = tested on: Escherichia coli; test: Antibacterial activity against Escherichia coli ATCC 11775 after 18 hrs; assay type: functional; method in brief: as §1
[10] = tested on: Escherichia coli; test: Antibacterial activity against Escherichia coli NCTC 13216 after 18 hrs; assay type: functional; details: NCTC 13216, 18 h; method in brief: as §1
[11] = tested on: Escherichia coli; test: Antibacterial activity against Escherichia coli ATCC 25922 after 18 hrs; assay type: functional; details: ATCC 25922, 18 h; method in brief: as §1
[12] = Antibacterial activity against Salmonella enterica subspecies enterica serotype Virchow NCTC 5742 after 18 hrs; assay type: functional, Salmonella enterica subsp. enterica serovar Virchow; details: NCTC 5742, 18 h; method in brief: as §1
[13] = tested on: Escherichia coli; test: Antibacterial activity against Escherichia coli 700728 after 18 hrs; assay type: functional; details: Escherichia coli, 700728, 18 h; method in brief: as §1
[14] = tested on: Staphylococcus aureus; test: Antibacterial activity against Staphylococcus aureus ATCC 25923 after 18 hrs; assay type: functional; details: ATCC 25923, 18 h; method in brief: as §1
[15] = tested on: Escherichia coli; test: Antibacterial activity against Escherichia coli ATCC 10536 after 18 hrs; assay type: functional; details: ATCC 10536, 18 h; method in brief: as §1
[16] = Antibacterial activity against Salmonella enterica subspecies enterica serotype Dublin OCC 627 after 18 hrs; assay type: functional, Salmonella enterica subsp. enterica serovar Dublin; details: OCC 627, 18 h; method in brief: as §1
[17] = tested on: Staphylococcus haemolyticus; test: Antibacterial activity against Staphylococcus haemolyticus OCC 2223 after 18 hrs; assay type: functional; details: OCC 2223, 18 h; method in brief: as §2
[18] = tested on: Citrobacter freundii; test: Antibacterial activity against Citrobacter freundii 8090 after 18 hrs; assay type: functional; details: Citrobacter freundii, 8090, 18 h; method in brief: as §1
[19] = Antibacterial activity against Salmonella enterica subspecies enterica serotype Pullorum OCC 273 after 18 hrs; assay type: functional, Salmonella enterica subsp. enterica serovar Pullorum; details: OCC 273, 18 h; method in brief: as §1
[20] = tested on: Staphylococcus aureus; test: Antibacterial activity against Staphylococcus aureus ATCC 9144 after 18 hrs; assay type: functional; details: ATCC 9144, 18 h; method in brief: as §1
[21] = tested on: Klebsiella aerogenes; test: Antibacterial activity against Klebsiella aerogenes NCTC 8167 after 18 hrs; assay type: functional; details: NCTC 8167, 18 h; method in brief: as §1
[22] = tested on: Staphylococcus saprophyticus; test: Antibacterial activity against Staphylococcus saprophyticus ATCC 15305 after 18 hrs; assay type: functional; details: ATCC 15305, 18 h; method in brief: as §2
[23] = tested on: Enterococcus faecium; test: Antibacterial activity against Enterococcus faecium ATCC 19434 after 18 hrs; assay type: functional; details: ATCC 19434, 18 h; method in brief: as §1
[24] = tested on: Staphylococcus epidermidis; test: Antibacterial activity against Staphylococcus epidermidis ATCC 12228 after 18 hrs; assay type: functional; details: ATCC 12228, 18 h; method in brief: as §1
[25] = tested on: Streptococcus pneumoniae; test: Antibacterial activity against Streptococcus pneumoniae ATCC 49619 after 18 hrs; assay type: functional; details: ATCC 49619, 18 h; method in brief: as §2
[26] = tested on: Staphylococcus aureus; test: Antibacterial activity against Staphylococcus aureus ATCC 6538 after 18 hrs; assay type: functional; details: ATCC 6538, 18 h; method in brief: as §1
[27] = tested on: Aeromonas hydrophila; test: Antibacterial activity against Aeromonas hydrophila OCC 778 after 18 hrs; assay type: functional; details: OCC 778, 18 h; method in brief: as §1
[28] = tested on: Escherichia hermannii; test: Antibacterial activity against Escherichia hermannii 33650 after 18 hrs; assay type: functional; details: Atlantibacter hermannii, 33650, 18 h; method in brief: as §1
[29] = tested on: Streptococcus agalactiae; test: Antibacterial activity against Streptococcus agalactiae OCC 182 after 18 hrs; assay type: functional; details: OCC 182, 18 h; method in brief: as §2

MIC [1]: 2 to 16 µg/mL (≈ 4.43 to 35.4 µM)
MIC [2]: 0.5 µg/mL (≈ 1.11 µM)
MIC [3]: 128 µg/mL (≈ 283 µM)
MIC [4]: 256 µg/mL (≈ 567 µM)
MIC [5]: > 256 µg/mL
MIC [6]: 32 µg/mL (≈ 70.8 µM)
MIC [7]: 8 µg/mL (≈ 17.7 µM)
MIC [8]: 0.5 µg/mL (≈ 1.11 µM)
MIC [9]: 0.5 to 32 µg/mL (≈ 1.11 to 70.8 µM)
MIC [10]: 0.5 to 32 µg/mL (≈ 1.11 to 70.8 µM)
MIC [11]: 0.5 to 32 µg/mL (≈ 1.11 to 70.8 µM)
MIC [12]: 2 to 16 µg/mL (≈ 4.43 to 35.4 µM)
MIC [13]: 0.5 to 32 µg/mL (≈ 1.11 to 70.8 µM)
MIC [14]: 0.5 µg/mL (≈ 1.11 µM)
MIC [15]: 0.5 to 32 µg/mL (≈ 1.11 to 70.8 µM)
MIC [16]: 2 to 16 µg/mL (≈ 4.43 to 35.4 µM)
MIC [18]: 8 µg/mL (≈ 17.7 µM)
MIC [19]: 2 to 16 µg/mL (≈ 4.43 to 35.4 µM)
MIC [20]: 0.5 µg/mL (≈ 1.11 µM)
MIC [21]: 4 µg/mL (≈ 8.86 µM)
MIC [22]: 8 µg/mL (≈ 17.7 µM)
MIC [23]: > 256 µg/mL
MIC [24]: 0.5 µg/mL (≈ 1.11 µM)
MIC [25]: 128 µg/mL (≈ 283 µM)
MIC [26]: 0.5 µg/mL (≈ 1.11 µM)
MIC [27]: 256 µg/mL (≈ 567 µM)
MIC [28]: 2 µg/mL (≈ 4.43 µM)
MIC [29]: 256 µg/mL (≈ 567 µM)
SMILES: OC[C@H]1O[C@@H](Oc2cc(Cl)ccc2Oc2ccc(Cl)cc2Cl)[C@H](O)[C@@H](O)[C@H]1O
MIC [17]: 0.5 µg/mL (≈ 1.11 µM)
